Experimental data from different studies.
Lines come from different studies, so protocols differ.
Effect on: cell growth or viability

SMILES	cell line	test	conditions	quantity	result
Cc1cc(Nc2ccc(C(=O)N/N=C/c3ccnc(Cl)c3)cc2)c2cccc(O)c2n1	Huh-7	MTT	20 µM	inhibition	32.9%
CCOC(=O)c1ccc(NC(=O)C2=C3C(=Nc4ccccc43)NC2=O)cc1	HepG2	MTT	1.56 µM, 24 h	viability	100%
Cc1ccc(/C=N/NC(=O)c2ccc(Nc3cc(C)nc4c(O)cccc34)cc2)cc1	Huh-7	MTT	20 µM	inhibition	62.5%
CCOC(=O)c1ccc(-n2c(C)cc(C)c(C#N)c2=O)cc1	HepG2	MTT	6.25 µM, 24 h	viability	90.3%
Cc1cccc(/C=N/NC(=O)c2ccc(Nc3cc(C)nc4c(O)cccc34)cc2)n1	Huh-7	MTT	20 µM	inhibition	53.1%
COc1cc(N2CCC(N3CCN(C)CC3)CC2)ccc1Nc1ncc(Cl)c(Nc2ccccc2P(C)(C)=O)n1	NCI-H292	ATP luminescence	72 h	GI50	2.76 µM
COc1ccc(NC(=O)c2c(Nc3ccccc3)sc(C(=O)NN=Cc3ccc(OC)c(O)c3)c2NC(C)=O)cc1	HepG2	SRB	0.1 µM, 48 h	viability	63.7%
CCOC(=O)c1ccc(-n2c(C)cc(/C=C/c3ccc(OC)cc3)c(C#N)c2=O)cc1	HepG2	MTT	1.56 µM, 24 h	viability	100%
C=CC(=O)Nc1cccc(Nc2nc(Nc3ccc(OCCOC)cc3)ncc2F)c1	Ramos	–	48 h	GI50	9.2 µM
COc1ccc(NC(=O)c2c(Nc3ccccc3)sc(C#N)c2NC(=O)CNc2ccc(C)cc2)cc1	HepG2	SRB	10 nM, 48 h	viability	88.3%
C[C@@H](NC(=O)[C@H](CCCCNC(=O)C(F)(F)F)NS(C)(=O)=O)C(=O)N[C@@H](CCCNC(=N)N)C(N)=O	HEK-293T	MTT	72 h	EC50	3.68 to 46.1 µM
COc1ccc(NC(=O)c2c(Nc3ccccc3)sc(C#N)c2NC(=O)CNc2ccccc2Cl)cc1	HepG2	SRB	0.1 µM, 48 h	viability	95.7%
CC(=O)Oc1ccc(/C=N/NC(=O)c2ccc(Nc3cc(C)nc4c(O)cccc34)cc2)cc1	Huh-7	MTT	20 µM	inhibition	31.2%
COc1ccc(NC(=O)c2c(Nc3ccccc3)sc(C#N)c2NC(=O)CNc2ccc(Cl)cc2)cc1	HepG2	SRB	10 µM, 48 h	viability	33.2%
CCOCCOCCOCCNC(=S)NCCCC[C@H](NS(C)(=O)=O)C(=O)N[C@@H](C)C(=O)N[C@@H](CCCNC(=N)N)C(N)=O	HEK-293T	MTT	72 h	EC50	> 100 µM
COc1ccc(NC(=O)c2c(Nc3ccccc3)sc(C#N)c2NC(=O)CNc2ccc([N+](=O)[O-])cc2)cc1	HepG2	SRB	10 nM, 48 h	viability	86.4%
CCOC(=O)c1ccc(N2C(N)=C(C#N)C3(C(=O)Nc4ccccc43)C(C#N)=C2O)cc1 (stereo not drawn)	HepG2	MTT	3.125 µM, 24 h	viability	69.3%

SMILES	cell line	test	conditions	quantity	result
CCCCCCCCCCCCNC(=O)NCCCC[C@H](NS(C)(=O)=O)C(=O)N[C@H](C)C(=O)N[C@@H](CCCNC(=N)N)C(N)=O	HEK-293T	MTT	72 h	EC50	28.6 to 38 µM
COc1ccc(NC(=O)c2c(Nc3ccccc3)sc(C#N)c2NC(=O)CNc2ccc(OC)c(OC)c2)cc1	HepG2	SRB	1 µM, 48 h	viability	83.7%
CCOC(=O)c1ccc(-n2c(C)cc(/C=C/c3ccc(OCC)cc3)c(C#N)c2=O)cc1	HepG2	MTT	6.25 µM, 24 h	viability	100%
Cc1cc(Nc2ccc(C(=O)N/N=C/c3ccncc3)cc2)c2cccc(O)c2n1	Huh-7	MTT	20 µM	inhibition	76.9%
CCOC(=O)Cc1sc(NCc2ncccn2)nc1-c1ccccn1	Huh-7	–	–	CC50	> 40 µM
CCOC(=O)c1ccc(-n2c(-c3ccc(C)cc3)cc(-c3ccc(O)cc3)c(C#N)c2=O)cc1	HepG2	MTT	25 µM, 24 h	viability	33.1%
COc1ccc(NCC(=O)Nc2c(C#N)sc(Nc3ccccc3)c2C(=O)Nc2ccc(OC)cc2)cc1	HepG2	SRB	0.1 µM, 48 h	viability	84.4%
CCOCc1sc(NCc2ncccn2)nc1-c1ccccn1	Huh-7	–	–	CC50	> 40 µM
CC(=O)Nc1cccc(-n2c(=O)n(C3CC3)c(=O)c3c(Nc4ccc(I)cc4F)n(C)c(=O)c(C)c32)c1	HepG2	resazurin	0.1 µM, 72 h	viability	40.7%
COc1ccc(NC(=O)c2c(Nc3ccccc3)sc(C#N)c2NC(=O)CNc2ccc(Br)cc2)cc1	HepG2	SRB	10 µM, 48 h	viability	46.2%
Cc1cc(Nc2ccc(C(=O)N/N=C/c3ccc(N(C)C)cc3)cc2)c2cccc(O)c2n1	Huh-7	MTT	20 µM	inhibition	69.9%
CO[C@]1(C(=O)N[C@@H](C)c2ccc(-n3cc(F)cn3)nc2)CC[C@H](c2nc(C)cc(Nc3cc(C)[nH]n3)n2)CC1	NCI-H292	ATP luminescence	72 h	GI50	> 10 µM
COc1cc(Nc2nccc(-c3cnn4nc(OC)ccc34)n2)cc(C(F)(F)F)c1	NCI-H292	ATP luminescence	–	IC50	0.45 µM
Cc1c(NC(=O)c2ccc(C(C)(C)C)cc2)cccc1-c1cn(C)c(=O)c(Nc2ccc(C(=O)N3CCOCC3)cc2)n1	Ramos	–	48 h	GI50	> 10 µM
CC(C)C[C@H](NC(=O)[C@H](Cc1ccccc1)NC(=O)c1cnccn1)B(O)O	NCI-H2009	ATP luminescence	–	IC50	0.017 µM
Cc1cc(Nc2ccc(C(=O)N/N=C/c3ccc[nH]3)cc2)c2cccc(O)c2n1	Huh-7	MTT	20 µM	inhibition	68.3%
